Screening data as filed in PubChem BioAssay.
SF-1 act: activators of human nuclear receptor SF-1; CHO-K1 Gal4-SF-1 LBD luciferase reporter; % increase over DMSO SF-1-specific signal; activation, % at 10 µM; hit rate 1.9% among 65,000;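 active = activation above the mean activation of all tested compounds plus 3 SD, cut at about 50% in these data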
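Test system: transient Gal4-SF-1 LBD reporter, CHO-K1; Amount: 4,000 CHO-K1 cells per well; Doses: 10 µM only; Timing: compound exposure 20 h at 37 °C; Signal: luciferase light emission; Read-out basis: percent activation relative to DMSO median and mock-transfected background; Control set: DMSO negative control and −SF1 background wells; Replicates: one test per compound.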
BAP1 block: inhibitors of human BAP1 deubiquitinase; Q92560; recombinant BAP1, Ub-AMC hydrolysis fluorescence kinetic; stronger effect = lower value; activity remaining (% of control), % at 20 µM; hit rate 0.48% among 72,000;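 active = activity remaining at or below 50% of control, provided the compound also passes the data quality filters; inactive = the rest, including low values that fail the filters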;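 also: 100% = DMSO wells rate and 0% = substrate alone blank rate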
RORa activator: RORA (human) activation; CHO-K1 Gal4-RORA LBD luciferase reporter, luminescence; percent increase over mock-subtracted basal signal; hit rate 1.5% among 65,000; P35398; activation, % at 10 µM;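 active = activation above the mean of all tested compounds plus 3 SD, cut at about 49% in these data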;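 also: 0% = DMSO-treated RORA cells and 100% = added signal equal to DMSO minus mock-transfected cells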
E coli RNAP: Escherichia coli RNA polymerase inhibition | E. coli RNA polymerase, fluorescence transcription assay | inhibition, %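 (tested at 10 µM)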 | hit rate 0.2% among 62,000; in the data active = inhibition above about 20%;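 also: 0% = enzyme without compound and 100% = no enzyme blank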
JNK3 inh: blocks human JNK3 kinase activity. purified JNK3 kinase activity, HTS. inhibition, % at 8 µM. hit rate 0.61% among 60,000. AID 746; in the data active = inhibition above about 17%;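 also: 0% = DMSO and 100% = reference inhibitor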
* marks the source's active call; other numbers are inactive results; x = no result shown. Rows were chosen to be rich in hits. Some 3.2% of all compounds tested hit in one or more screens of this group.

SMILES | SF-1 act | BAP1 block | RORa activator | E coli RNAP | JNK3 inh
Cc1nc2ccc(NC(=O)N3CCN(c4ccccn4)CC3)cc2s1 | -3 | 86 | -7 | 8 | 3
COc1ccccc1NC(=O)c1cc(-c2ccccc2)nc2ccccc12 | x | 83 | x | x | x
CCOC(=O)Cc1nnc(NC(=O)C(CC)Sc2nncn2C)s1 (stereo not drawn) | 8 | 89 | 40 | -1 | 0
CCN(CC)c1ccc2cc(-c3nnc(-c4ccncc4)o3)c(=O)oc2c1 | 73* | 72 | 25 | 9 | 1
O=C(Nc1ccc2c(c1)OCO2)c1cccs1 | 61* | 111 | 26 | 4 | 3
COCC(=O)Nc1ccccc1C(=O)Nc1ccc(OC)cc1 | 59* | 113 | 19 | 6 | -3
Cc1cccc2[nH]c(-c3ccc(NC(=O)c4ccco4)cc3)nc12 | 74* | x | 30 | 7 | 0
Cc1c(NC(=O)CSc2nc3ccccc3[nH]2)c(=O)n(-c2ccccc2)n1C | -12 | 91 | -10 | 0 | -7
CCc1cc2c(=O)c(-c3cscn3)coc2cc1OC | 39 | 81 | 52* | 5 | -7
COC(=O)C1=C(C)N=C2SCCC(=O)N2C1c1ccc(C(=O)OC)cc1 (stereo not drawn) | 3 | 95 | -15 | 2 | -4
COc1cccc(C(=O)/C=C/Nc2cc(C)ccc2O)c1 | 56* | 66 | 22 | 5 | 6
CC1=CC(=C2C(=O)c3ccccc3C2=O)C=C(C)N1C | 29 | 78 | 47 | 11 | 21*
COc1cccc2c(=O)c(C(=O)NCc3cccs3)c[nH]c12 | 119* | 103 | 26 | 5 | 37*
COCCOC(=O)c1[nH]c2c(c1C)C(=O)C(C(=O)OC)C(C)C2 (stereo not drawn) | 47 | 98 | 56* | 4 | -1
Cc1ccc(-c2[nH]n3c(=O)c4c(nc3c2C)CCCC4)cc1 | 36 | 189 | 36 | x | 10
O=C(NC1=NCCS1)Nc1ccccc1 | 86* | 111 | 44 | 2 | -10
Cn1ccnc1SCC(=O)Nc1ccc2nc(SCC(=O)NC3CC3)sc2c1 | 7 | 93 | 41 | 5 | x
CCN(CC)C(=O)Oc1ccc2c(=O)c(-c3ccc(OC)cc3)coc2c1 | 71* | 102 | 69* | 6 | 4
Cc1ccc(-n2ncc3c(=O)n(-c4ccc(C)c(C)c4)c(C)nc32)cc1 | 7 | 92 | 0 | 1 | 0
CC1(C)CC(=O)N(CC(=O)O)c2ccccc2S1 | 1 | 120 | -8 | 6 | x
CCOc1nc(-c2ccccc2)ccc1-c1noc(-c2cccnc2)n1 | -11 | 102 | -6 | -8 | x
Cc1nc2ccc(S(=O)(=O)NC(CC(C)C)C(=O)O)cc2s1 (stereo not drawn) | -18 | 94 | 7 | 3 | 8
O=C(Nc1ccc2c(c1)OCO2)c1cc(C2CC2)on1 | 49 | 85 | 60* | -4 | 0
CCC(C)N(C(=O)COC(=O)c1cn(CC)c2nc(C)ccc2c1=O)C1CCS(=O)(=O)C1 (stereo not drawn) | 17 | 87 | 4 | -5 | 0
CC(=O)Nc1c(O)[nH]c2ccccc12 | 3 | 109 | -18 | 8 | 2
SMILES | SF-1 act | BAP1 block | RORa activator | E coli RNAP | JNK3 inh
COc1ccc(-c2ncc3ccccn23)cc1 | 53* | 117 | 21 | 10 | 10
Cc1cc(NO)nc(-c2ccc(Br)cc2)n1 | 64* | 89 | 59* | x | -4
COCCN1Cc2cccc(C(=O)NCc3ccccn3)c2C1=O | 1 | 99 | -2 | 8 | 0
COc1cccc(-c2cc(C(=O)N3C(C)CCCC3C)no2)c1 (stereo not drawn) | 36 | 115 | 67* | -9 | x
COc1ccc(C)cc1NC(=O)CN1CCN(c2ccc(F)cc2)CC1 | -13 | 109 | -18 | -1 | -9
CCCOC(=O)c1ccc(NC(=O)C2CCCO2)cc1 (stereo not drawn) | 68* | 58 | 9 | 4 | 1
O=S(=O)(NCC(c1cccnc1)N1CCN(c2ccccc2)CC1)c1cccs1 (stereo not drawn) | 2 | 103 | 1 | 6 | x
Nc1ccc2oc(CCc3ccccc3)nc2c1 | 79* | 77 | 144* | 9 | -5
Nc1c(C(O)(C(F)(F)F)C(F)(F)F)ccc2ccccc12 | 16 | 46* | 8 | 4 | -9
COC(=O)Nc1ccc(OCc2ccccc2)cc1 | 72* | 144 | 32 | 11 | 4
COC(=O)c1ccc(CNC(=O)COc2ccccc2Br)o1 | 4 | 128 | -5 | 5 | 9
